The text below walks through data of ChEMBL document CHEMBL4014339, “Discovery of 1,4-Benzodiazepine-2,5-dione (BZD) Derivatives as Dual Nucleotide Binding Oligomerization Domain Containing 1/2 (NOD1/NOD2) Antagonists Sensitizing Paclitaxel (PTX) To Suppress Lewis Lung Carcinoma (LLC) Growth in Vivo” (J Med Chem, 2017).

The target of assay [1] is Nucleotide-binding oligomerization domain-containing protein 2 (Homo sapiens, UniProt Q9HC29). Put plainly: Antagonist activity at human NOD2 expressed in HEK-Blue cells assessed as inhibition of MDP-stimulated cell activation at 10 uM preincubated for 3 hrs followed by MDP addition measured after 20 hrs by SEAP reporter gene assay. The class given is cell-based. Put shortly: (§1)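 HEK-Blue hNOD1 or hNOD2 cells preincubated with compound 3 h, then stimulated 20 h with C12-iE-DAP 50 ng/mL (NOD1) or MDP 100 ng/mL (NOD2); SEAP in supernatant quantified. Primary screen at 10 μM, hits repeated in triplicate; IC50 from dose-response, mean ± SD (n = 3), only for compounds reaching ≥50% inhibition at the screening concentration.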
(In general: Reporter assays use an easily measured gene product as a stand-in for the process of interest.)

Assay [2] deals with T1, Nucleotide-binding oligomerization domain-containing protein 1 (Homo sapiens) (UniProt Q9Y239).
T1 sequence (whole entry): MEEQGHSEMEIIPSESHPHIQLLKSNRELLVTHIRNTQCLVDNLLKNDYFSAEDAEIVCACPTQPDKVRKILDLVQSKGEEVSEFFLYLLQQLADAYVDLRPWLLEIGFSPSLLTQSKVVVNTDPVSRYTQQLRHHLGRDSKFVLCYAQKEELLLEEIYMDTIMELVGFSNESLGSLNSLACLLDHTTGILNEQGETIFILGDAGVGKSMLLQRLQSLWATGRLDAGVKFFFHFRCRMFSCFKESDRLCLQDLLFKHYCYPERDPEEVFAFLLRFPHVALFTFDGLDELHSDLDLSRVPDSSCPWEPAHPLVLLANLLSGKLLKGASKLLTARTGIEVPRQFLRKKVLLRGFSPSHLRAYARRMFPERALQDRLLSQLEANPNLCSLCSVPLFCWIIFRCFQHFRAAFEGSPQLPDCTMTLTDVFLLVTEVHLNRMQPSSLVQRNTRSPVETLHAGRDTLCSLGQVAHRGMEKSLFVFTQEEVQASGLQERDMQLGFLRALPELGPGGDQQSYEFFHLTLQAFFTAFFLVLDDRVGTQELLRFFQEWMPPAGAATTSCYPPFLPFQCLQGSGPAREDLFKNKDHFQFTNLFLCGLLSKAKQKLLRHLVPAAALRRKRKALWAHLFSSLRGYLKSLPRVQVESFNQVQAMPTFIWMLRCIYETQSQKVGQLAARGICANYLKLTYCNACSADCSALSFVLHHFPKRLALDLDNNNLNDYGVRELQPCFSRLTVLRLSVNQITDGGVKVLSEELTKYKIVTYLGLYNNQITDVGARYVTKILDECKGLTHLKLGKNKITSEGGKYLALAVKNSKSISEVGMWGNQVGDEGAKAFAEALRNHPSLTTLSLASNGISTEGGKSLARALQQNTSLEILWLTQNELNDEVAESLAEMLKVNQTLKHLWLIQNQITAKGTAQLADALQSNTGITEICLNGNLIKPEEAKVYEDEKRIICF
Description: Antagonist activity at human NOD1 expressed in HEK-Blue cells assessed as inhibition of C12-iE-DAP-stimulated cell activation at 10 uM preincubated for 3 hrs followed by C12-iE-DAP addition measured after 20 hrs by SEAP reporter gene assay. The assay is classed as cell-based. The method, boiled down:
as §1

Nucleotide-binding oligomerization domain-containing protein 2, sequence (Q9HC29 whole entry, the tested form may be a part): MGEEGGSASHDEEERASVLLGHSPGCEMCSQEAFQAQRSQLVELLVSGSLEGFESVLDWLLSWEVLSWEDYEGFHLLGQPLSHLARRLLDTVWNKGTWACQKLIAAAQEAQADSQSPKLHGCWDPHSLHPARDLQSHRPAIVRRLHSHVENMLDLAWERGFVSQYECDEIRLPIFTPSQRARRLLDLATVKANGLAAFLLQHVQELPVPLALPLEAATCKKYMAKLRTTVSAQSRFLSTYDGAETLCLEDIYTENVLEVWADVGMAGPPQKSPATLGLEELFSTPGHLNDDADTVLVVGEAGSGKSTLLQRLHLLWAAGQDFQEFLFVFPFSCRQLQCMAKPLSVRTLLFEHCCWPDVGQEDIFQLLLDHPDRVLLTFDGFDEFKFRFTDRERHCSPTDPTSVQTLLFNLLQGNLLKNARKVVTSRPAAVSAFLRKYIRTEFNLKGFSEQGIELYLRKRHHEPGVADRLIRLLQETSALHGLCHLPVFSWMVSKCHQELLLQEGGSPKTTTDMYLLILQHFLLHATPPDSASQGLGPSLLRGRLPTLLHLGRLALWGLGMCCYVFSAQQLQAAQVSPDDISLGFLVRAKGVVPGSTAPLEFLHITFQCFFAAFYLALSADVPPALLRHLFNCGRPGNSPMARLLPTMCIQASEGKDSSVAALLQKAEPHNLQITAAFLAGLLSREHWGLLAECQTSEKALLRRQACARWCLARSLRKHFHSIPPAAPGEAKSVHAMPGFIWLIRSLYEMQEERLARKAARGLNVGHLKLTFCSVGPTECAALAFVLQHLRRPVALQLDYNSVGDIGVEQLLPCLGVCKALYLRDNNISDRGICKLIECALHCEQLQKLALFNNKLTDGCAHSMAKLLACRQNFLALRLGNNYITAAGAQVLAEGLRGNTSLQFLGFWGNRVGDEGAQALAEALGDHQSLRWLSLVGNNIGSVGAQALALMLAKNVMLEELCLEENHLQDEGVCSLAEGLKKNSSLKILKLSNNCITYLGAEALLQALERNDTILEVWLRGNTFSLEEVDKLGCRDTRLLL

Broadly, the inhibition is the drop in the measured response relative to a control, in per cent. On to `COC(=O)CC[C@@H]1C(=O)Nc2cc(Cl)ccc2C(=O)N1C`, for which the inhibition in assay [1] is -1.87%.
Still for that read-out and setting: to `Cc1ccc(Oc2cc3c(cc2NC(=O)C2CC2)NC(=O)[C@@H](CCC(=O)O)NC3=O)cc1C` belongs -3.78%.
In the case of `CCCCCCCCCN1C(=O)[C@@H](CCC(=O)N[C@@H](C)C(N)=O)N(C)C(=O)c2ccc(Cl)cc21`, the inhibition was 17% in assay [2] and 27.7% in assay [1].
For `CCCCCCCNC(=O)CC[C@H]1NC(=O)c2cc(Cl)ccc2NC1=O` the same measures were -7.88% and 1.25%.
As to `CN(C)c1cccc(Oc2cc3c(cc2NC(=O)COCc2ccccc2)NC(=O)[C@@H](CCC(N)=O)NC3=O)c1`, in assay [1], the inhibition is 3.93%.
On to `COC(=O)CC[C@H]1NC(=O)c2cc(Oc3cccc4ccccc34)c(NC(=O)/C=C\c3ccc(F)cc3Cl)cc2NC1=O`, for which the inhibition was 37.9% in assay [2] and 34.2% in assay [1].
Regarding `CCCCCCCCCN1C(=O)[C@@H](CCC(N)=O)N(C)C(=O)c2ccc(Cl)cc21`, the inhibition is 22% in assay [2] and 29.5% in assay [1].
Take `NC(=O)CC[C@H]1NC(=O)c2cc(Oc3cccc4ccccc34)c(NC(=O)/C=C\c3ccc(F)cc3Cl)cc2NC1=O`: the inhibition came out at 70.6% in assay [2] and 54.8% in assay [1].
Turning to `COC(=O)CC[C@H]1NC(=O)c2cc(Oc3cccc4ccccc34)c(NC(=O)C3CC3)cc2NC1=O`, the inhibition in assay [2] was 6.34%; in assay [1], -0.3%.
In the same order, the values of `COC(=O)CC[C@H]1NC(=O)c2cc(Oc3ccccc3)c(NC(=O)Nc3ccc(F)cc3)cc2NC1=O` are -9.85% and 0.22%.
In the case of `NC(=O)CC[C@H]1NC(=O)c2cc(Oc3cccc4ccccc34)c(NC(=O)C3CC3)cc2NC1=O`, the figures for the inhibition in assay [2] and in assay [1] were 41.6% and 28.7%, respectively.
In the same order, the values of `CCN(CC)C(=O)CC[C@@H]1C(=O)N(CC2CC2)c2cc(Cl)ccc2C(=O)N1C` are -8.85% and 1.38%.
Regarding `COC(=O)CC[C@H]1NC(=O)c2cc(Oc3ccc(C)c(C)c3)c(NC(=O)COCc3ccccc3)cc2NC1=O`, the inhibition in assay [2] worked out at 73.8%; in assay [1] it was 54.4%.
For `CCCCCCCCCN1C(=O)[C@@H](CCC(=O)N2CCOCC2)N(C)C(=O)c2ccc(Cl)cc21` the same measures were 29.7% and 17.8%.
For `COC(=O)CCC1NC(=O)c2cc(Cl)ccc2N(C)C1=O` (stereo unspecified), in assay [1], the inhibition was determined as 1.87%.
For the compound `CCCCCCCCCCCCNCC(=O)Nc1cc2c(cc1Oc1cccc(N(C)C)c1)C(=O)N[C@H](CCC(=O)OC)C(=O)N2`, the figures for the inhibition in assay [2] and in assay [1] were 7.37% and -3.92%, respectively.
On to `CCN(CC)C(=O)CC[C@@H]1C(=O)Nc2cc(Cl)ccc2C(=O)N1C`, for which the inhibition in assay [1] was -7.53%.
Consider `C=CC(=O)Nc1cc2c(cc1Oc1cccc(N(C)C)c1)C(=O)N[C@H](CCC(=O)OC)C(=O)N2`, for which the inhibition in assay [2] is 82.1%; in assay [1], 91.9%.
Turning to `CCN(CC)C(=O)CC[C@H]1NC(=O)c2cc(Oc3cccc4ccccc34)c(NC(=O)/C=C\c3ccc(F)cc3Cl)cc2NC1=O`, in assay [1], the inhibition is 1.94%.
With `O=C(CC[C@H]1NC(=O)c2cc(N3CCOCC3)c(NC(=O)C3CC3)cc2NC1=O)NC1CCCc2ccccc21` (stereo partly specified), the figures for the inhibition in assay [2] and in assay [1] were 22.6% and 27.1%, respectively.
`CCCCN(CCCC)c1cc2c(cc1NC(=O)/C=C/c1ccc(F)cc1Cl)NC(=O)[C@@H](CCC(=O)OC)NC2=O`: the inhibition in assay [2] amounted to 76.5%; in assay [1] it was 60.8%.
In the same order, the values of `COC(=O)CC[C@H]1NC(=O)c2cc(OC)c(NC(=O)c3ccc4ccccc4c3)cc2NC1=O` are 66.4% and 76.6%.
For the compound `O=C(CC[C@H]1NC(=O)c2cc(N3CCOCC3)c(NC(=O)C3CC3)cc2NC1=O)NCCC1=CCCCC1`, the inhibition in assay [1] was -2.95%.
Regarding `CCN(CC)C(=O)CC[C@@H]1C(=O)N(CCC(C)C)c2cc(Cl)ccc2C(=O)N1C`, the inhibition in assay [2] is -7.62%.
As to `COC(=O)CC[C@H]1NC(=O)c2cc(OC)c(NC(=O)c3cc(C(F)(F)F)cc(C(F)(F)F)c3)cc2NC1=O`, the inhibition in assay [1] is -5.32%.
